Sampled rows, rich in hits. Any-hit rate of the full collection: about 3.4%.
GPR7 antagonist = GPR7 receptor antagonists, primary screen, cell-based, fluorescence, single concentration | Neuropeptides B/W receptor type 1 (Homo sapiens), P48145 | AID 1861, 2009 | inhibition, % at 4.4 µM | GPR7-expressing cells, fluorescence antagonist assay | 290,000 tested, 1.1% active; in the data active = inhibition above about 16%, passing the limit was not always enough;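 also: cells stimulated with the agonist NPW; 0% = agonist with vehicle and 100% = vehicle without agonist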
LANA-H2B inh = blockers of LANA interaction with H2A/H2B – biochemical, FP readout, HTS, primary screen; inhibition, % (test concentration not listed); 320,000 tested, 0.6% active; cell-free LANA-H2A/H2B peptide, fluorescence polarization; in the data active = inhibition mostly above about 10%, no sharp cut-off; inactive = mostly below about 6.7%
TAAR1 agonist = human TAAR1 agonists, primary screen, Fluo-8 calcium fluorescence, CHO RD-HGA16 cells; Trace amine-associated receptor 1 (Homo sapiens), Q96RJ0; vehicle wells 0%, saturating PEA agonist 100%; activation, % at 3 µM; 360,000 tested, 0.99% active; AID 624467, 2012;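 active = activation above the mean activation of all test compounds in the run plus 3 SD, cut at about 38% in these data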
Target sequence (Q96RJ0 whole entry, looked up): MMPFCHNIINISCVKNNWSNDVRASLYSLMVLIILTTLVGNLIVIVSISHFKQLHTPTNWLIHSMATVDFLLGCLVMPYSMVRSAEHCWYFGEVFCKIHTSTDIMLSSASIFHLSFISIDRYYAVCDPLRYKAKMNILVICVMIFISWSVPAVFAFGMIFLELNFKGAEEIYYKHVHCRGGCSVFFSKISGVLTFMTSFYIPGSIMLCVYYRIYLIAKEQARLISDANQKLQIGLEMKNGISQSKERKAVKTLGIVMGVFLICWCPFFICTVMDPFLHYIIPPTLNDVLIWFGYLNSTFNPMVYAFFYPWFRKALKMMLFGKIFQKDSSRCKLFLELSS
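test system = CHO RD-HGA16 cells carrying human TAAR1 plus Gα16 | schedule = 17-24 h seeding, 75 min 37 °C dye, 30 min RT | compound dosing = 3 µM single concentration | control set = DMSO and PEA EC100 | replicates = n 1 | signal = Fluo-8 fluorescence, 5 s baseline then 140 s kinetic read | measure = percent activation vs PEA EC100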
TRPML3 agonist = human TRPML3 channel agonists, primary screen, cell-based, HEK293 TRPML3-YFP, Fluo-8 calcium fluorescence, 3 µM. 100% = the carbachol control signal. 220,000 tested, 0.29% active. AID 1448, 2008. Mucolipin-3 (Homo sapiens), Q8TDD5. activation, % at 3 µM;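 active = activation above its plate's cutoff, the mean activation of the plate's test wells plus 3 SD, cut at about 12% in these data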;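 also: 0% = DMSO only wells and 100% = carbachol wells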
Target sequence (Q8TDD5 whole entry, looked up): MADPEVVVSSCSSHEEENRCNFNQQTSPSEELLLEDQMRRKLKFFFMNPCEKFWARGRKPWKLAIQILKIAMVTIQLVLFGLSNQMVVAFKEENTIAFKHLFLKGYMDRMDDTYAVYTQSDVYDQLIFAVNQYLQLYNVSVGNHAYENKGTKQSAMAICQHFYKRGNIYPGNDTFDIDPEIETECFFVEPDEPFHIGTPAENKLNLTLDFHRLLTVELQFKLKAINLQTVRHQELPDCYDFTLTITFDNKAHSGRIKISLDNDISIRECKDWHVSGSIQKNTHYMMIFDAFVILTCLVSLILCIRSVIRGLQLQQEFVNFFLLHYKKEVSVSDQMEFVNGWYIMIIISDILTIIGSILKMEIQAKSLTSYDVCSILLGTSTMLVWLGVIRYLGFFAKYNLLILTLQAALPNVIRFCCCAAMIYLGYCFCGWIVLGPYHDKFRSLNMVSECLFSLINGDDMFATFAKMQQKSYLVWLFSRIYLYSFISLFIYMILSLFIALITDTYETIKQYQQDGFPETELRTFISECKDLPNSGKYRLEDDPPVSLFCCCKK
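Test system: TRPML3-YFP stable HEK293 cells. Doses: single point at 3 µM. Incubation: dye loading 1 h 37 °C then 30 min ambient, 125 s read. Signal: Fluo-8 calcium dye fluorescence, ex 470-495, em 515-575 nm. Measure: percent activation from peak-to-basal fluorescence ratio, scaled between DMSO and carbachol.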
TAAR1 antag = human TAAR1 antagonists, primary screen, Fluo-8 calcium fluorescence, CHO RD-HGA16 cells. Trace amine-associated receptor 1 (Homo sapiens), Q96RJ0. antagonist. inhibition, % at 3 µM. 360,000 tested, 1.5% active. AID 624466, 2012;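 active = inhibition above a per-plate cutoff, the mean inhibition of test compounds on that plate plus 3 SD, cut at about 49% in these data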;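 also: 0% = DMSO plus EC80 beta-PEA response and 100% = DMSO alone without agonist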
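Material: RD-HGA16 CHO cells with stable hTAAR1 and Gα16; Dosing: single nominal final test compound concentration of 3 µM; Schedule: seeding 17-24 h prior, 75-min 37 °C, 30-min RT dye loading; Detection: kinetic Fluo-8 calcium fluorescence measurement; Measure: % inhibition from peak post-agonist over basal fluorescence ratio; Benchmarks: vehicle and agonist controls.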
zfTRPN1 agonist = zebrafish TRPN1 channel agonists, primary screen, cell-based, HEK293, calcium fluorescence; 220,000 tested, 0.18% active; activation, % at 3 µM; HEK293 zebrafish TRPN1-YFP, Fluo-8 calcium fluorescence; 100% = response to 87 µM carbachol; transient receptor potential cation channel N1 (TRPN1/NompC), Danio rerio;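 active = activation above its plate's cutoff, the mean activation of test wells on that plate plus 3 SD, cut at about 19% in these data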;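 also: 0% = DMSO alone and 100% = 87 µM carbachol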
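Material: zebrafish TRPN1-YFP in HEK293 cells. Doses: one dose of 3 µM, 0.3% DMSO. Incubation: dye 1 h 37 °C plus 30 min RT. Measured by: intracellular calcium fluorescence with Fluo-8.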
GPR7 antag conf = GPR7 receptor antagonists, confirmation, cell-based, fluorescence, single concentration. shares compounds with GPR7 antagonist. GPR7-expressing cells, calcium fluorescence antagonist mode. inhibition, % at 4.4 µM. 2,400 tested, 52% active. AID 1952, 2009; in the data active = inhibition above about 24%;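 also: stimulated with the GPR7 agonist NPW; 0% = agonist plus vehicle and 100% = vehicle alone without agonist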
MCHR1 antag = MCHR1 antagonists in cells, counter-screen for GPR7 antagonist project, cell-based, fluorescence, human. inhibition, % at 4.4 µM. shares compounds with GPR7 antagonist. 2,400 tested, 62% active. MCHR1-expressing cells, fluorescence antagonist assay;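 also: 0% = vehicle with agonist and 100% = vehicle without agonist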
TAAR1 nonsel count = nonselective antagonists in TAAR1 counter-screen cells, counter-screen for hTAAR1 antagonist project, cell-based, fluorescence, calcium | shares compounds with TAAR1 antag | inhibition, % at 3 µM | counterscreen cell line, antagonist mode | 2,400 tested, 77% active | AID 651780, 2012;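 also: CHO-Ga16 host cells stimulated with ATP at an EC80 level; 0% = agonist EC80 plus vehicle and 100% = vehicle without agonist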
TAAR1 antag conf = human TAAR1 antagonists, retest of hits, confirmation, cell-based, fluorescence | shares compounds with TAAR1 antag | TAAR1-expressing cells, fluorescence antagonist read-out | inhibition, % at 3 µM | 2,400 tested, 40% active | AID 651785, 2012; in the data active = inhibition above about 49%;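 also: CHO-Ga16 host cells challenged with agonist PEA near its EC80; 0% = agonist at EC80 plus vehicle and 100% = vehicle with no agonist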
Ga16 ag counter-1 = calcium activation in Ga16-expressing cells, counter-screen for TAAR1 antagonist project, cell-based, fluorescence. shares compounds with TAAR1 antag. agonist counterscreen. activation, % at 3 µM. 2,400 tested, 18% active; in the data active = activation above about 12%;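 also: 0% = vehicle wells and 100% = saturating stimulus response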
TAAR1 ag counter = TAAR1 activation by candidate antagonists – cell-based, fluorescence, counter-screen for TAAR1 antagonist project; shares compounds with TAAR1 antag; hTAAR1 cell line, agonist mode; activation, % at 3 µM; 2,400 tested, 2% active; in the data active = activation above about 37%;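 also: CHO cells stably expressing TAAR1 with calcium dye readout; 0% = DMSO vehicle and 100% = full agonist response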
TAAR1 ag confirm = human TAAR1 agonists, retest of hits, confirmation, Fluo-8 calcium fluorescence, CHO RD-HGA16 cells. shares compounds with TAAR1 agonist. scaled: DMSO 0%, maximal phenethylamine 100%. activation, % at 3 µM. 2,400 tested, 82% active. AID 651783, 2012;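 active = activation above a cutoff set at the run's mean compound activation plus 3 SD, cut at about 39% in these data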
Ga16 ag counter-2 = nonselective calcium mobilization agonists, CHO-Ga16 cells, counter-screen for hTAAR1 agonist project, cell-based, fluorescence, CHO-Ga16 parental line; activation, % at 3 µM; 2,400 tested, 50% active; Fluo-8 calcium fluorescence; normalized to maximal ATP response, DMSO zero; shares compounds with TAAR1 agonist; AID 651787, 2012;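 active = activation above the run cutoff, the mean activation over all tested wells plus 3 SD, cut at about 12% in these data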;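 also: 0% = DMSO wells and 100% = maximal ATP response on the peak over basal ratio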
TAAR1 desens = TAAR1 desensitization by agonist hits, confirmation, counter-screen for TAAR1 agonist project, cell-based, fluorescence, tachyphylaxis. shares compounds with TAAR1 agonist. CHO RD-HGA16 hTAAR1, Fluo-8 calcium, beta-PEA response inhibition. inhibition, % at 3 µM. 2,400 tested, 46% active;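 active = inhibition above the run cutoff, the mean inhibition of all test compounds plus 3 SD, cut at about 49% in these data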;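 also: beta-PEA stimulus applied at its EC80; loss of beta-PEA calcium signal after compound pretreatment read as receptor desensitization; 0% = DMSO with beta-PEA at EC80 and 100% = DMSO alone without agonist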
Ga16 nonsel ant = inhibition of ATP-evoked calcium response in CHO-Ga16 cells, counter-screen for TAAR1 agonist project, cell-based, fluorescence. shares compounds with TAAR1 agonist. AID 651952, 2012. CHO-Ga16 ATP-induced calcium, Fluo-8 fluorescence. 2,400 tested, 39% active. inhibition, % at 3 µM;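 active = inhibition above the plate's mean compound inhibition plus 3 SD, computed per plate, cut at about 22% in these data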;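 also: 0% = EC80 ATP with DMSO and 100% = DMSO wells without ATP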
* marks the source's active call; other numbers are inactive results; / = not tested or not shown. Rule as the data show it, unless noted: active = inhibition above about 22%; inactive = the rest.

SMILES | GPR7 antagonist | LANA-H2B inh | TAAR1 agonist | TRPML3 agonist | TAAR1 antag | zfTRPN1 agonist | TAAR1 nonsel count | TAAR1 antag conf | Ga16 ag counter-1 | TAAR1 ag counter | others
O=C1NCN(c2ccccc2)C12CCN(C(c1cc3ccccc3o1)c1nnnn1Cc1ccccc1)CC2 (stereo not given) | / | / | 1.8 | / | 38.5 | / | / | / | / | /
CCCNC(=O)Cn1cnc2sc(C(=O)N3CCC4(CC3)OCCO4)c(C)c2c1=O | -11.6 | 1.3 | 0.6 | / | -13.1 | / | / | / | / | /
O=P(Nc1ccccc1)(Oc1ccccc1)Oc1ccccc1 | -5.0 | 1.8 | 8.0 | -0.1 | 74.4* | 0.3 | 27.4* | 59.3* | 8.2 | 6.3
O=c1[nH]c2ccccc2n1C1CCN(C(CCc2ccccc2)c2nnnn2C2CCCCC2)CC1 (stereo not given) | / | / | 9.3 | / | 58.0* | / | 26.2* | 46.4 | 4.3 | 10.6
c1ccc(-c2nc3ccccc3nc2-c2ccc(CN3CCC(n4nnc5ccccc54)CC3)cc2)cc1 | / | / | 1.5 | / | 51.5* | / | 15.5 | 31.8 | 0.2 | -1.9
Clc1ccc(CSC(Cn2ccnc2)c2ccc(Cl)cc2Cl)cc1 (stereo not given) | 15.7 | -12.9 | 2.9 | -0.6 | 40.3 | -1.0 | / | / | / | /
CCCOc1ccccc1NP(=O)(Oc1ccccc1)Oc1ccccc1 | -14.1 | 7.2 | 4.9 | / | 21.3 | / | / | / | / | /
Clc1ccc(COC(Cn2ccnc2)c2ccc(Cl)cc2Cl)cc1 (stereo not given) | 30.5* | -6.3 | 6.4 | -0.8 | 48.6* | -2.1 | 16.1 | 43.4 | 22.4* | 36.9 | GPR7 antag conf=59.0*;MCHR1 antag=62.3*
CC1(C)CSC(=NCc2ccccc2)N1 | 86.7* | -4.3 | 132.3* | 58.1* | 88.2* | 60.7* | / | / | / | / | GPR7 antag conf=95.6*;MCHR1 antag=102.3*;TAAR1 ag confirm=111.3*;Ga16 ag counter-2=81.0*;TAAR1 desens=95.0*;Ga16 nonsel ant=67.7*
C[C@]12CCC3C(CC[C@@H]4[C@H]5O[C@H]5CC[C@]34C)C1CC[C@@H]2O (stereo not given in full) | / | / | 6.8 | / | -13.4 | / | / | / | / | /
CC(=O)OC1CCC2(C)C(CCC3C4CC(N5CC5)C(C(C)=O)C4(C)CC(=O)C32)C1 (stereo not given) | / | / | -1.1 | / | -3.2 | / | / | / | / | /
NC(Cc1ccc(F)cc1)c1csc(Nc2ncccn2)n1 (stereo not given) | / | / | 5.1 | / | -3.8 | / | / | / | / | /
C=C1[C@@H](C)[C@H]2[C@H](Cc3ccccc3)NC(=O)[C@]23OC(=O)/C=C/[C@H](O)CCC[C@@H](C)C/C=C/[C@H]3[C@@H]1O | -16.9 | 5.4 | 20.1 | 1.1 | 71.8* | 1.8 | 32.0* | 55.2* | 11.3 | 12.7
C=CCn1c(O)c(C(C)=NCCC(c2ccccc2)c2ccccc2)c(=O)[nH]c1=O | -8.0 | 0.7 | 3.1 | 0.0 | 52.1* | 0.9 | 26.7* | 38.6 | 5.2 | 8.6
COC1C(O)C(C)OC(OC2C(Oc3cccc4c(O)c5c(=O)oc6ccc(C)c7c(=O)oc(c34)c5c67)OC(C)C(O)C2O)C1O (stereo not given) | / | / | 0.7 | / | -15.4 | / | / | / | / | /
O=C1NCN(c2ccccc2)C12CCN(C(CCc1ccccc1)c1nnnn1Cc1ccccc1)CC2 (stereo not given) | / | / | 0.1 | / | 18.8 | / | / | / | / | /
C=CCn1c(O)c(C(C)=NC(C)c2ccccc2)c(=O)[nH]c1=O (stereo not given) | -19.5 | 3.0 | 9.0 | 0.2 | -14.6 | 0.9 | / | / | / | /
COc1ccccc1OCCCn1cc(C(=O)c2ccco2)c2ccccc21 | -12.9 | 3.6 | 6.8 | -0.3 | 53.9* | -2.0 | 27.0* | 38.6 | 3.6 | 4.4
CC(=O)C1(c2ccccc2)CCN(C(=O)C2CCC(=O)N(CCc3cccc(F)c3)C2)CC1 (stereo not given) | -0.2 | 0.5 | 14.9 | / | 61.1* | / | 21.3 | 45.1 | 8.0 | 7.6
Cc1cccc(OP(=O)(NCc2ccccc2)Oc2cccc(C)c2)c1 | 1.9 | -3.1 | 7.4 | -0.7 | 79.6* | -1.9 | 34.2* | 78.0* | 12.9* | 23.4

High-throughput results: PubChem, several laboratories
